# This is a sample that favours compounds with a hit; in the whole collection about 3.7% have one here.
# hERG rescue: hERG rescue from dofetilide block, primary screen, cell-based, CHO-hERG, FluxOR thallium flux, dofetilide IC70; Voltage-gated inwardly rectifying potassium channel KCNH2 (Homo sapiens), Q12809; dofetilide IC70 present; activation (rescue from dofetilide block), less the hit threshold, % at 10 µM; 0.51% of 310,000 active; AID 1511, 2009;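 active means activation above the mean of controls blocked by dofetilide plus 5 SD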;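 further: thallium influx through hERG after potassium depolarization seen as dye fluorescence rise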
# KCNQ1 block: inhibitors of human KCNQ1 channel, primary screen, cell-based, thallium flux, high-throughput. Potassium voltage-gated channel subfamily KQT member 1 (Homo sapiens), P51787. CHO-K1 KCNQ1, FluxOR thallium flux fluorescence; active compounds read high. B-score at 10 µM. 1.3% of 310,000 active. AID 2642, 2010;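 active means compounds whose thallium flux B-score, printed positive for inhibition, exceeds three library SD while starting fluorescence stays within three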;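 further: channel opened by potassium depolarization with thallium stimulus after 20 min compound exposure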
# KCNK9 inh: KCNK9 potassium channel inhibitors, primary screen, HEK293 cells, thallium flux | Potassium channel subfamily K member 9 (Homo sapiens), Q9NPC2 | FluxOR thallium flux fluorescence; active compounds read low | B-score at 10 µM | 1.2% of 310,000 active | AID 488922, 2010;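 active means ratio B-score over 3 SD below the library mean, with starting fluorescence within 5 SD of its mean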;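 further: negative B-score means less thallium flux so channel inhibition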
# Kir21 inh: inhibitors of mouse Kir2.1 inward-rectifier potassium channel; Inward rectifier potassium channel 2 (Mus musculus), P35561; HEK293-Kir2.1, FluxOR thallium flux fluorescence; active compounds read low; B-score at 10 µM; 0.85% of 310,000 active; AID 1672, 2009;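 active means fluorescence ratio B-score at or below minus 3 SD of library scores, with starting-brightness B-score within 2 SD, cut at about -4.2 in these data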;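 further: channel flux triggered by added potassium and thallium sulfate stimulus; B-score of peak minus minimum fluorescence over baseline after thallium stimulus; more negative B-score means stronger Kir2.1 block with less thallium influx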
# KCNQ1 pot: potentiators or activators of KCNQ1 channel, primary screen, cell-based, thallium flux, high-throughput. AID 2648, 2010. CHO-K1 KCNQ1, thallium flux FluxOR fluorescence; active compounds read high. 0.35% of 310,000 active. B-score at 10 µM;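 active means fluorescence ratio B-score, a plate-corrected score, at least three library SD, with initial intensity B-score within 5 SD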
#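 Test system: CHO-K1 cells stably expressing KCNQ1 / Medium: assay buffer / Also added: depolarizing K+/Tl+ stimulus, K2SO4 and Tl2SO4 each 12.5 mM in 5x stock / Incubation: 90 min dye loading and 20 min compound exposure, both at room temperature / Signal: thallium influx via FluxOR fluorescence, kinetic imaging / Evaluation: B score of baseline-normalized fluorescence ratio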
# KCNK3 inh: human KCNK3 channel inhibitors, primary screen, CHO cells, FluxOR thallium flux, B-score; FluxOR fluorescence; active compounds read low; B-score at 10 µM; 0.84% of 340,000 active; AID 602410, 2012;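 active means B-score under library mean minus 4 SD, starting fluorescence ratio at most library mean plus 5 SD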;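 further: more negative B-score means stronger inhibition of thallium flux through KCNK3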
# Target sequence (O14649 whole entry, looked up): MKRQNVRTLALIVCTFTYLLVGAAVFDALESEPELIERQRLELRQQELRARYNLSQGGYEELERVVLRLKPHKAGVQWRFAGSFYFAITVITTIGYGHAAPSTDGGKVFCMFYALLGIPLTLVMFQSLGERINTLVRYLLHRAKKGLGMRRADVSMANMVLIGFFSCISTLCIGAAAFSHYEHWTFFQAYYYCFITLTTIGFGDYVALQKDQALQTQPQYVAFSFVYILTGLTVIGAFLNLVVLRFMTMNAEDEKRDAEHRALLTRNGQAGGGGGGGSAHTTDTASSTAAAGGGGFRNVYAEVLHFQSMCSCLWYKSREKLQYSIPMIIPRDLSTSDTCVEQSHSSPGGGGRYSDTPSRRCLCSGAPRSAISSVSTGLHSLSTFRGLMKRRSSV
# An asterisk follows results filed as active; i = inactive; / = no result given.
SMILES,hERG rescue,KCNQ1 block,KCNK9 inh,Kir21 inh,KCNQ1 pot,KCNK3 inh
CCCn1c(SCC(=O)c2cc(C)n(-c3ccc4c(c3)OCO4)c2C)n[nH]c1=O,-10,i,i,-6.7*,i,i
O=C(O)c1cc(NS(=O)(=O)c2cccc3ccccc23)ccc1O,-2,i,i,1.4,i,i
CC(C)CCC[C@@H](C)[C@H]1CC[C@H]2[C@@H]3C(=O)C=C4C[C@@H](O)CC[C@]4(C)[C@H]3CC[C@]12C,-6,i,i,-1,i,i
COc1ccc(C(CC(=O)c2ccccc2)CC(=O)c2ccccc2)cc1,-3,i,-7.1*,0.01,i,i
COCc1cc(C)nc(SCC(=O)Nc2ccc3c(c2)n(C)c(=O)n3C)c1C#N,-9,i,i,0.94,i,i
CCOC(=O)c1sc(=S)n(C)c1NC(=O)c1ccc(C(C)(C)C)cc1,-10,11*,i,0.6,i,i
O=C(Nc1ccc(C(=O)O)cc1)Nc1cccc([N+](=O)[O-])c1,-8,7*,i,-0.02,i,i
CCn1c2ccccc2c2cc(CN3CCN(S(=O)(=O)Cc4ccccc4)CC3)ccc21,-4,i,i,0.16,i,i
CCN1CCN(CCNC(=O)c2ccc(/C=C3/Sc4ccccc4N(Cc4ccccc4C)C3=O)cc2)CC1,-34,14*,i,-5.6*,i,i
CC1CCN(S(=O)(=O)c2ccc(NC(=O)c3cccs3)cc2)CC1,-7,i,i,-2.2,i,i
CCC(NC(=S)NCc1ccc(F)cc1)c1ccccc1 (configuration not stated),-13,i,i,-7.4*,i,i
O=C(Nc1ccc(O)cc1)c1ccccc1OCc1ccccc1,-2,i,i,-2.4,i,i
C=CCOC(=O)C1=C(C)NC(SCC(N)=O)=C(C#N)C1c1ccc(C)cc1 (configuration not stated),-4,i,i,-1.8,i,i
CN(C)c1nc(C#N)nc(N(C)C)n1,10*,i,i,-0.16,i,i
CN(CC(=O)Nc1ccccc1Br)CC(=O)Nc1ccccc1C(F)(F)F,0,i,i,0.31,i,i
CCCCCCCCC1=NCCc2c1[nH]c1ccccc21,-23,8*,i,-7.8*,i,i
O=C1c2cccc3cccc(c23)C(=O)C1(O)O,8.0*,i,i,-0.64,i,i
CCOC(=O)c1sc(=NC(=O)/C=C/c2ccccc2)n(C)c1C,-10,12*,i,0.1,i,i
O=C(Nc1ccccc1)C1C2CCC3C(CCC21)C3(Cl)Cl (configuration not stated),-1,i,i,-0.52,i,i
Cc1cc(/C=C2\SC(=S)N(C)C2=O)c(C)n1-c1cccc(O)c1,-10,i,-6.8*,-0.89,i,i
CC(C)[C@H](NC(=O)OC(C)(C)C)c1nnc(S(=O)(=O)Cc2c(F)cccc2Cl)o1,-17,i,i,-4.4*,i,i
CC(=O)OCCN(C)c1cc(SC(C)C)c2nonc2c1[N+](=O)[O-],7.4*,i,i,-0.2,i,i
CC(c1ccccc1C(O)(c1ccccc1)c1ccccc1)N(C)C (configuration not stated),-2,i,i,-6.2*,14*,i
CCC(C)[C@H](NC(=O)N1CCn2c1nc1ccccc12)C(=O)NCc1ccccc1 (some centres not stated),-8,i,i,1.6,i,i
COc1ccc(CC(=O)NNC(=O)COc2ccc(C)cc2)cc1S(=O)(=O)N1CCOCC1,-12,i,i,6.7e-16,i,i
SMILES,hERG rescue,KCNQ1 block,KCNK9 inh,Kir21 inh,KCNQ1 pot,KCNK3 inh
Cc1ccc(-c2cc(C(=O)N(C)CC(=O)Nc3ccccc3Br)c3ccccc3n2)o1,-31,i,i,1.4,i,i
CCCCSC1=C(C#N)C(c2ccccc2C)CC(=O)N1 (configuration not stated),-7,i,i,0.01,i,i
Cc1cccc(C(=O)NC(=S)NNC(=O)COc2ccc(Cl)cc2)c1,-13,i,i,0.23,59*,i
CCC(C)NC(C(=O)Nc1ccc(Cl)c([N+](=O)[O-])c1)c1ccccc1 (configuration not stated),-17,i,-7*,0.15,i,i
O=C(CSc1nnc(CNC(=O)c2c(F)cccc2F)o1)NCc1ccco1,-4,i,i,0.77,i,i
O=C(O)/C=C/c1cn(-c2ccccc2)nc1-c1ccc(-c2ccc([N+](=O)[O-])cc2)o1,11*,i,i,0.03,i,i
CCC(C)(C)NC(=O)C(c1ccc(OC)cc1)N(C(=O)CCC(=O)Nc1cc(C)on1)c1cccc(F)c1 (configuration not stated),-4,i,i,-0.64,i,i
COc1ccccc1CCC(=O)Nc1ccc2c(c1)CN(Cc1ccc(CO)o1)CC2,-7,i,i,-0.35,i,i
CC(C)CN(C(=O)CSc1nc2ccccc2c(=O)n1C)C1CCS(=O)(=O)C1 (configuration not stated),/,/,/,/,/,i
O=C(COc1ccc(Br)cc1)NCCCNC(=O)c1cnccn1,-10,i,i,0.68,i,i
CCOC(=O)C[C@H]1c2cc(F)ccc2S(=O)(=O)N1c1ccccc1,-14,i,i,-5*,i,i
CCOC(=O)C[C@H]1c2ccccc2S(=O)(=O)N1Cc1cccc(C(F)(F)F)c1,-9,i,i,-4.5*,i,i
O=C(O)CSc1nc2ccccc2[nH]1,8.4*,i,i,1.1,i,i
O=C(COc1ccccc1/C=C1\SC(=O)NC1=O)Nc1ccc(F)cc1,-1,i,i,-0.83,i,i
O=C(NC(=S)Nc1ccc(Cl)cn1)C12CC3CC(CC(C3)C1)C2,0,i,i,0.29,i,i
COc1ccccc1CNC(=S)Nc1ccc(F)cc1,-2,i,i,-4.7*,i,i
C[C@H](N)c1nnc(SCc2c(Cl)cccc2Cl)o1,-19,i,i,0.35,i,i

# From PubChem
